Results taken from ChEMBL document CHEMBL1125380, “Synthesis, cardiac electrophysiology, and beta-blocking activity of novel arylpiperazines with potential as class II/III antiarrhythmic agents” (J Med Chem, 1992).
Calls of active or inactive are those of the source. No cut-off for these calls is given here.

How the values were obtained:
[1] = target: Beta-2 adrenergic receptor (Canis lupus familiaris, UniProt P54833); assay type: cell membranes
Canis familiaris [2] = species on record: Canis familiaris; test: Concentration necessary to prolong APD at 95% repolarization by 20% from control.; assay type: functional, Canis lupus familiaris
Procedure, shortened: (§1)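 Concentration giving a 20% prolongation of action potential duration at 95% repolarization versus control, with Vmax monitored as a class I index. Values are the log mean of n experiments with range; concentrations went up to 30 µM.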

Canis familiaris [3] = species on record: Canis familiaris; test: Concentration necessary to prolong APD at 95% repolarization by 20% from control; Not Reached at 30 uM; assay type: functional; details: Canis lupus familiaris
Procedure, shortened: as §1

Canis familiaris [4] = species on record: Canis familiaris; test: Number of active animals / number of tested animals in programmed electrical stimulation model (PES); assay type: functional, Canis lupus familiaris
Procedure, shortened: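 Conscious dogs studied by programmed electrical stimulation 3-8 days after occlusion/reperfusion infarction. Two control SVT/VF inductions were made first, with VF ended by DC countershock and SVT by burst pacing. Reinduction was tried after iv compound; an animal counted as protected if SVT/VF could not be induced.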

Canis familiaris [5] = species on record: Canis familiaris; test: Compound was evaluated for Cardiac output in dog; assay type: functional, Canis lupus familiaris
Procedure, shortened: (§2)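 Pentobarbital-anesthetized mongrel dogs (n = 4) received a 10 mg/kg iv dose over 5 min. Haemodynamic parameters were recorded 15 min after dosing, as change from pre-dose.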

Canis familiaris [6] = species on record: Canis familiaris; test: Compound was evaluated for Mean arterial pressure in dog; assay type: functional, Canis lupus familiaris, Artery
Procedure, shortened: as §2

Canis familiaris [7] = test: number of effected animals / number of tested animals at 3 mg/kg in a halothane / epinephrine model; assay type: functional, Canis lupus familiaris
Procedure, shortened: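 Halothane-anesthetized dogs received compound as a 10-min iv infusion at 3 mg/kg. Thirty minutes later, epinephrine was infused at 1.5 µg/kg per min for 15 min. Protection meant no SVT/VF during the whole epinephrine infusion; reported as protected/tested.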

Canis familiaris [8] = species on record: Canis familiaris; test: Compound was evaluated for Total peripheral resistance in dog; assay type: functional, Canis lupus familiaris
Procedure, shortened: as §2

Canis familiaris [9] = species on record: Canis familiaris; test: Compound was evaluated for change in Heart rate in dog; assay type: functional, Canis lupus familiaris
Procedure, shortened: as §2

Canis familiaris [10] = species on record: Canis familiaris; test: Peak range of change in left ventricular pressure in dog; assay type: functional, Canis lupus familiaris, Heart left ventricle
Procedure, shortened: as §2

Sequence of Beta-2 adrenergic receptor (P54833 whole entry): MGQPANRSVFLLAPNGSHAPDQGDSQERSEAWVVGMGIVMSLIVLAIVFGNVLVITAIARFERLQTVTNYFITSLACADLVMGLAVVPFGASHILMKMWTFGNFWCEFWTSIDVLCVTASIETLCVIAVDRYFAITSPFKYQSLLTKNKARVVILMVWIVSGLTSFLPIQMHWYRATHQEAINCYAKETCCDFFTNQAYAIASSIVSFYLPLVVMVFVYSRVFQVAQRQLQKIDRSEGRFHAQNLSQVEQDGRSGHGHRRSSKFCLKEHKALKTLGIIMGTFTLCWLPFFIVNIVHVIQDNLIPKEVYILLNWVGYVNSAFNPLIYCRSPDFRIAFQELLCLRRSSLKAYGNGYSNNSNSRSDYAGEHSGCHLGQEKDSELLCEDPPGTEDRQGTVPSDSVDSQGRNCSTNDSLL

CS(=O)(=O)Nc1ccc(CNCC2CN(c3ccccc3)CCN2)cc1 (configuration not stated)
IC50 [1]: 4.6 µM | C20 APD95 (Canis familiaris [2]): 0.4 µM

CS(=O)(=O)Nc1ccc(OCC2CN(c3ccccc3)CCN2)cc1 (configuration not stated)
IC50 [1]: 4.5 µM | C20 APD95 (Canis familiaris [2]): 1 µM

Cc1ccc(N2CCNCC2)cc1
IC50 [1]: > 100 µM

CN(c1ccc(C(=O)NCC2CN(c3ccccc3)CCN2)cc1)S(C)(=O)=O (configuration not stated)
IC50 [1]: 4.3 µM | C20 APD95 (Canis familiaris [3]): inactive

Clc1ccc(N2CCNCC2)cc1
IC50 [1]: 70 µM

COc1ccc(N2CCNCC2)cc1
IC50 [1]: > 100 µM

CC(C)NCC(O)c1ccc(NS(C)(=O)=O)cc1 (configuration not stated) [SOTALOL]
No. active (Canis familiaris [4]): 7 | Cardiac output (Canis familiaris [5]): -44 | MAP (Canis familiaris [6]): -26 | C20 APD95 (Canis familiaris [2]): 18 µM | No. effective (Canis familiaris [7]): 6 | TPR (Canis familiaris [8]): 41 | HR (Canis familiaris [9]): -39 | LV (Canis familiaris [10]): -33

CC(=O)c1ccc(N2CCNCC2)cc1
IC50 [1]: > 100 µM

COc1cccc(N2CCNC(CNC(=O)c3ccc(NS(C)(=O)=O)cc3)C2)c1 (configuration not stated)
IC50 [1]: 3.5 µM | C20 APD95 (Canis familiaris [2]): 2.5 µM

CS(=O)(=O)Nc1ccc(C(=O)NCC2CNCCN2c2ccccc2)cc1 (configuration not stated)
IC50 [1]: 31 µM | C20 APD95 (Canis familiaris [2]): 3.2 µM

O=C(NCC1CN(c2ccccc2)CCN1)c1ccccc1 (configuration not stated)
IC50 [1]: 6.2 µM | C20 APD95 (Canis familiaris [3]): inactive

Clc1cccc(N2CCNCC2)c1 [CHLOROPHENYLPIPERAZINE]
IC50 [1]: 18 µM

Clc1ccccc1N1CCNCC1
IC50 [1]: 16 µM

COc1ccccc1N1CCNC(CNC(=O)c2ccc(NS(C)(=O)=O)cc2)C1 (configuration not stated)
IC50 [1]: 0.63 µM | C20 APD95 (Canis familiaris [2]): 18 µM

CS(=O)(=O)Nc1ccc(NCC2CNCCN2c2ccccc2)cc1 (configuration not stated)
IC50 [1]: 42 µM | C20 APD95 (Canis familiaris [2]): 9.2 µM

Cc1cccc(N2CCNCC2)c1
IC50 [1]: 40 µM

O=C(NCC1CN(c2ccccc2)CCN1)c1ccc(-n2ccnc2)cc1 (configuration not stated)
IC50 [1]: 4.3 µM | C20 APD95 (Canis familiaris [2]): 0.9 µM

COc1ccccc1N1CCNCC1
IC50 [1]: 34 µM

Cc1ccccc1N1CCNCC1
IC50 [1]: 29 µM

CS(=O)(=O)Nc1ccc(C(=O)NCC2CN(c3ccccc3)CCN2)cc1 (configuration not stated)
No. active (Canis familiaris [4]): 6 | IC50 [1]: 3.4 µM | Cardiac output (Canis familiaris [5]): -14 | MAP (Canis familiaris [6]): 5 | C20 APD95 (Canis familiaris [2]): 0.8 µM | No. effective (Canis familiaris [7]): 5 | TPR (Canis familiaris [8]): 22 | HR (Canis familiaris [9]): 38 | LV (Canis familiaris [10]): 3

CS(=O)(=O)Nc1ccc(NCC2CN(c3ccccc3)CCN2)cc1 (configuration not stated)
IC50 [1]: 1 µM | C20 APD95 (Canis familiaris [2]): 2 µM

c1ccc(N2CCNCC2)cc1 [PHENYLPIPERAZINE]
IC50 [1]: > 100 µM

CS(=O)(=O)Nc1ccc(NC(=O)C2CN(c3ccccc3)CCN2)cc1 (configuration not stated)
IC50 [1]: > 100 µM | C20 APD95 (Canis familiaris [2]): 21 µM

COc1cccc(N2CCNCC2)c1
IC50 [1]: 29 µM

CS(=O)(=O)Nc1ccc(C(=O)NCC2CN(c3cccc(Cl)c3)CCN2)cc1 (configuration not stated)
IC50 [1]: 3.8 µM | C20 APD95 (Canis familiaris [2]): 0.8 µM
